From ChEMBL document CHEMBL4373742, “Novel thiazolidinedione-hydroxamates as inhibitors of Mycobacterium tuberculosis virulence factor Zmp1” (Eur J Med Chem, 2020)
The source made the active and inactive calls. No cut-off for these calls is given here.

What was measured:
[1] = tested on: Mycobacterium tuberculosis; assay: Inhibition of Mycobacterium tuberculosis Zinc metalloprotease-1 at 40 uM using angiotensin 2 as substrate preincubated for 3 mins and measured after 20 mins by MALDI-TOF MS analysis relative to control
Method in brief: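 Human angiotensin II substrate in NH4HCO3 was preincubated 3 min at 37 °C with inhibitor in acetone (acetone alone for control). Recombinant Mtb Zmp1 was added and the reaction ran 20 min at 37 °C. Cleavage was followed by MALDI-TOF MS (reflectron positive mode). Inhibition rate at 40 µM was taken as the inverted ratio of time-course slopes, inhibited versus control. Phosphoramidon reference at 40 µM final.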

[2] = Inhibition of Mycobacterium tuberculosis Zinc metalloprotease-1 using angiotensin 2 as substrate preincubated for 3 mins and measured after 20 mins by MALDI-TOF MS analysis
Method in brief: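 Zmp1 digestion of human angiotensin II in NH4HCO3 at 37 °C: 3 min preincubation with inhibitor, then 20 min reaction with recombinant Mtb Zmp1, monitored by MALDI-TOF MS. IC50 derived from slope ratios, inhibited versus control, at three inhibitor concentrations within 20–80 µM.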

[3] = Cytotoxicity against mouse RAW264.7 cells assessed as reduction in cell viability after 24 hrs by neutral red dye based assay
Method in brief: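 Neutral red uptake assay on RAW264.7 murine macrophages in DMEM + 10% heat-inactivated FCS, 40.000 cells/well, seeded the day before. Two-fold serial dilutions from 128 µM final. Exposure 24 h at 37 °C, 5% CO2; then neutral red for 3 h, extraction with 1:1 ethanol/acetic acid. OD read at 530 nm (reference 620 nm).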

[4] = tested on: Mycobacterium tuberculosis; assay: Antimycobacterial activity against Mycobacterium tuberculosis H37Ra infected in mouse RAW264.7 cells assessed as inhibition of intracellular bacterial growth at 10 uM after 24 hrs by luciferase reporter gene based assay relative to control; format: functional; conditions: RAW264.7, 24 h, read-out: INH
Method in brief: (§1)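 Murine RAW264.7 macrophages (DMEM + 10% heat-inactivated FCS, 37 °C, 5% CO2; 40.000 cells/well) infected 2 h at 37 °C with luciferase-reporter Mtb H37Ra (pSMT1) at MOI 10. Extracellular bacteria were killed with 100 µg/ml gentamicin for 1 h. Compounds were given at 10 and 100 µM final; isoniazid reference 0.1 µM. After 24 h, cells were lysed in 1% Triton X-100 and read by luminescence after n-decanal addition. Inhibition % was calculated versus untreated control; mean of triplicates.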

[5] = tested on: Mycobacterium tuberculosis; assay: Antimycobacterial activity against Mycobacterium tuberculosis H37Ra infected in mouse RAW264.7 cells assessed as inhibition of intracellular bacterial growth at 100 uM after 24 hrs by luciferase reporter gene based assay relative to control; format: functional; conditions: RAW264.7, 24 h; method in brief: as §1
[6] = Selectivity index, ratio of CC50 for mouse RAW264.7 cells to MIC90 for antimycobacterial activity against Mycobacterium tuberculosis H37Rv; format: toxicity; conditions: read-out: Selectivity Index
[7] = tested on: Mycobacterium tuberculosis; assay: Antimycobacterial activity against Mycobacterium tuberculosis H37Ra infected in mouse RAW264.7 cells assessed as inhibition of intracellular bacterial growth at 100 uM after 24 hrs by luciferase reporter gene based assay; format: functional, organism-based; method in brief: as §1
[8] = tested on: Mycobacterium tuberculosis; assay: Antimycobacterial activity against Mycobacterium tuberculosis H37Ra infected in mouse RAW264.7 cells assessed as inhibition of intracellular bacterial growth at 10 uM after 24 hrs by luciferase reporter gene based assay; format: functional, organism-based; method in brief: as §1

Row | Compound | inhibition [1] [%] | IC50 [2] [µM] | CC50 at 24 h [3] [µM] | percent inhibition of intracellular bacterial growth at 10 µM [4] [%] | inhibition in vivo at 100 µM [5] [%] | selectivity ratio [6] | inhibition [7] | inhibition [8]
1 | CC(C(=O)NOCc1ccccc1)N1C(=O)CSC1=O (centres undefined) | 78.1 | 20 to 160 | > 128 | – | – | – | – | –
2 | CC(C)C[C@H](NP(=O)(O)O[C@@H]1O[C@@H](C)[C@H](O)[C@@H](O)[C@H]1O)C(=O)N[C@@H](Cc1c[nH]c2ccccc12)C(=O)O [PHOSPHORAMIDON] | 78 | 20 to 160 | – | – | – | – | – | –
3 | O=C(CN1C(=O)S/C(=C\c2ccc(C(F)(F)F)cc2)C1=O)NOCc1ccccc1 | 64.9 | 38 | > 128 | 48.8 | 70.4 | – | – | –
4 | CC(C(=O)NOCc1ccccc1)N1C(=O)S/C(=C\c2ccccc2)C1=O (centres undefined) | 93.3 | 20 to 160 | > 128 | 46.9 | – | – | – | –
5 | O=C(CN1C(=O)CSC1=O)NOCc1ccccc1 | 31.9 | 20 to 160 | > 128 | – | – | – | – | –
6 | C=CCONC(=O)CN1C(=O)S/C(=C\CCCC)C1=O | 89.9 | 18 | > 128 | – | – | > 2.1 | Active | –
7 | C=CCONC(=O)CN1C(=O)S/C(=C\c2ccc(F)cc2)C1=O | 69.8 | 20 to 160 | > 128 | – | – | – | – | –
8 | C=CCONC(=O)CN1C(=O)S/C(=C\c2ccccc2)C1=O | 59 | 20 to 160 | > 128 | – | – | – | – | –
9 | C=CCONC(=O)CN1C(=O)CSC1=O | 92.2 | 20 to 160 | > 128 | 30.2 | – | – | – | –
10 | CC(C(=O)NOCc1ccccc1)N1C(=O)S/C(=C\c2ccc(F)cc2)C1=O (centres undefined) | 95.8 | 20 to 160 | > 128 | 25.1 | – | – | – | –
11 | O=C(CN1C(=O)S/C(=C\c2ccc(F)cc2)C1=O)NOCc1ccccc1 | 78.3 | 20 to 160 | > 128 | 20.6 | – | – | – | –
12 | C=CCONC(=O)C(C)N1C(=O)S/C(=C\c2ccccc2)C1=O (centres undefined) | 13 | 20 to 160 | > 128 | – | – | – | – | –
13 | C=CCONC(=O)C(C)N1C(=O)S/C(=C\c2ccc(F)cc2)C1=O (centres undefined) | 95.5 | 20 to 160 | > 128 | – | – | – | – | –
14 | CCCC/C=C1\SC(=O)N(CC(=O)NOCc2ccccc2)C1=O | 99.8 | 20 to 160 | > 128 | – | – | – | – | inactive
15 | C=CCONC(=O)C(C)N1C(=O)S/C(=C\CCCC)C1=O (centres undefined) | 34.7 | 20 to 160 | > 128 | – | – | – | – | –
16 | CC/C(=C(\c1ccccc1)c1ccc(OCCN(C)C)cc1)c1ccccc1 [TAMOXIFEN] | – | – | 11.1 | – | – | – | – | –
17 | C=CCONC(=O)C(C)N1C(=O)CSC1=O (centres undefined) | 57.9 | 20 to 160 | > 128 | 21.6 | – | – | – | –
18 | O=C(CN1C(=O)S/C(=C\c2ccccc2)C1=O)NOCc1ccccc1 | 59.5 | 20 to 160 | > 128 | 38.3 | – | – | – | –
19 | CCCC/C=C1\SC(=O)N(C(C)C(=O)NOCc2ccccc2)C1=O (centres undefined) | 37.1 | 20 to 160 | 43.9 | – | – | > 0.7 | – | inactive
20 | C=CCONC(=O)CN1C(=O)S/C(=C\c2ccc(C(F)(F)F)cc2)C1=O | 87.2 | 20 to 160 | > 128 | – | – | – | – | inactive
21 | CC(C(=O)NOCc1ccccc1)N1C(=O)S/C(=C\c2ccc(C(F)(F)F)cc2)C1=O (centres undefined) | 16.3 | 20 to 160 | > 128 | 19.4 | – | – | – | –
22 | C=CCONC(=O)C(C)N1C(=O)S/C(=C\c2ccc(C(F)(F)F)cc2)C1=O (centres undefined) | 44.5 | 20 to 160 | > 128 | – | – | – | – | inactive
